Data published in ChEMBL document CHEMBL1138853, “Synthesis and antituberculosis activity of a novel series of optically active 6-nitro-2,3-dihydroimidazo[2,1-b]oxazoles” (2006).
≈ marks a conversion by molar mass, not a printed value.

Experiments:
[1] = system: Mycobacterium tuberculosis; assay: Antituberculosis activity against Mycobacterium tuberculosis H37Rv; type: functional
How it was run: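 Agar dilution on 7H11 plates with drug-susceptible and drug-resistant M. tuberculosis H37Rv strains grown in Middlebrook 7H9 broth. Frozen stocks (-80 °C) diluted to about 10⁶ CFU/mL and spotted with a multipoint inoculator onto drug-containing plates. Drugs dissolved in DMSO and serially diluted 2-fold in DMSO. Read-out: MIC.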

[2] = system: Mycobacterium tuberculosis; assay: Reduction in log CFU of Mycobacterium tuberculosis Kurono infected in mouse lung at 50 mg/kg, po relative to control; type: functional
How it was run: (§1)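 Mice weighing 20-25 g infected intravenously via tail vein with 10⁴ CFU of M. tuberculosis Kurono. Oral dosing once daily at 0.5-50 mg/kg for 10 days (n = 2), starting the day after infection. Sacrificed on day 11; lungs homogenised and dilution-plated on 7H11 agar at 37 °C for 14 days. Mean log CFU reduction calculated against untreated controls.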

[3] = system: Mycobacterium tuberculosis; assay: Reduction in log CFU of Mycobacterium tuberculosis Kurono infected in mouse lung at 10 mg/kg, po after 10 days; type: functional; how it was run: as §1
[4] = system: Mycobacterium tuberculosis; assay: Reduction in log CFU of Mycobacterium tuberculosis Kurono infected in mouse lung at 0.5 mg/kg, po after 10 days; type: functional; how it was run: as §1
[5] = system: Mycobacterium tuberculosis; assay: Reduction in log CFU of Mycobacterium tuberculosis Kurono infected in mouse lung at 5 mg/kg, po after 10 days; type: functional; how it was run: as §1
[6] = system: Mycobacterium tuberculosis; assay: Decrease in Mycobacterium tuberculosis count in mouse pulmonary; type: functional, organism-based
How it was run: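 ICR male mice (20-25 g) infected intravenously via tail vein with 10⁴ CFU of M. tuberculosis Kurono. Dosed orally once daily as a 5% gum arabic suspension for 28 days (n = 6), starting the day after infection. Sacrificed on day 29; lung homogenates plated on 7H11 agar at 37 °C for 14 days. Counts compared with untreated controls.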

SMILES: C[C@]1(COc2ccc(C(F)(F)F)cc2)Cn2cc([N+](=O)[O-])nc2O1
- MIC [1]: 0.2 µg/mL (≈ 0.583 µM)
- Activity [2]: >4.4

SMILES: C[C@]1(COc2ccc(N3CCOCC3)cc2)Cn2cc([N+](=O)[O-])nc2O1
- MIC [1]: 0.78 µg/mL (≈ 2.16 µM)
- Activity [2]: 1.3

SMILES: C[C@]1(COc2ccc(N3CCC(Oc4ccc(Cl)cc4)CC3)cc2)Cn2cc([N+](=O)[O-])nc2O1
- MIC [1]: 0.05 µg/mL (≈ 0.103 µM)
- Activity [2]: 2.2

SMILES: C[C@]1(COc2ccc(N3CC[S+]([O-])CC3)cc2)Cn2cc([N+](=O)[O-])nc2O1
- MIC [1]: 6.25 µg/mL (≈ 15.9 µM)

SMILES: C[C@]1(COc2ccc(N3CCC(Oc4ccc(F)cc4)CC3)cc2)Cn2cc([N+](=O)[O-])nc2O1
- MIC [1]: 0.39 µg/mL (≈ 0.832 µM)
- Activity [2]: 2.2

SMILES: O=[N+]([O-])c1cn2c(n1)OC(COCc1ccccc1)C2 (centres undefined)
- MIC [1]: 3.13 µg/mL (≈ 11.4 µM)

SMILES: C[C@]1(COc2ccc(Cl)cc2)Cn2cc([N+](=O)[O-])nc2O1
- MIC [1]: 0.024 µg/mL (≈ 0.0775 µM)
- Activity [2]: >3.1

SMILES: C[C@]1(COc2ccc(OC(F)(F)F)cc2)Cn2cc([N+](=O)[O-])nc2O1
- MIC [1]: 0.2 µg/mL (≈ 0.557 µM)
- Activity [3]: 3
- Activity [4]: 0.4
- Activity [2]: >3.6

SMILES: CC1(COc2ccccc2)Cn2cc([N+](=O)[O-])nc2O1 (centres undefined)
- MIC [1]: 0.1 µg/mL (≈ 0.363 µM)

SMILES: CO[C@H]1/C=C/O[C@@]2(C)Oc3c(C)c(O)c4c(O)c(c(/C=N/N5CCN(C)CC5)c(O)c4c3C2=O)NC(=O)/C(C)=C\C=C\[C@H](C)[C@H](O)[C@@H](C)[C@@H](O)[C@@H](C)[C@H](OC(C)=O)[C@@H]1C [RIFAMPIN]
- MIC [1]: 0.1 µg/mL (≈ 0.122 µM)
- Activity [5]: 0.5

SMILES: C[C@]1(COc2ccc(N3CCSCC3)cc2)Cn2cc([N+](=O)[O-])nc2O1
- MIC [1]: 0.78 µg/mL (≈ 2.07 µM)
- Activity [2]: 0

SMILES: C[C@]1(COc2ccccc2)Cn2cc([N+](=O)[O-])nc2O1
- MIC [1]: 0.05 µg/mL (≈ 0.182 µM)
- Activity [2]: 2

SMILES: C[C@]1(COc2ccc(N3CCC(Oc4ccccc4)CC3)cc2)Cn2cc([N+](=O)[O-])nc2O1
- MIC [1]: 0.39 µg/mL (≈ 0.866 µM)
- Activity [2]: 2.8

SMILES: C[C@]1(COc2ccc(N3CCC(Oc4cccc(OC(F)(F)F)c4)CC3)cc2)Cn2cc([N+](=O)[O-])nc2O1
- MIC [1]: 0.024 µg/mL (≈ 0.0449 µM)
- Activity [2]: >4.4

SMILES: C[C@]1(COc2ccc(N3CCC(Oc4ccccc4OC(F)(F)F)CC3)cc2)Cn2cc([N+](=O)[O-])nc2O1
- MIC [1]: 0.39 µg/mL (≈ 0.73 µM)
- Activity [2]: 3

SMILES: C[C@]1(COc2ccc(N3CCC(Oc4ccc(C(F)(F)F)cc4)CC3)cc2)Cn2cc([N+](=O)[O-])nc2O1
- MIC [1]: 0.012 µg/mL (≈ 0.0231 µM)
- Activity [2]: 2.2

SMILES: C[C@]1(COc2ccc(N3CCCCC3)cc2)Cn2cc([N+](=O)[O-])nc2O1
- MIC [1]: 0.78 µg/mL (≈ 2.18 µM)
- Activity [2]: 1.9

SMILES: C[C@]1(COc2ccc(N3CCC(Oc4ccc(OC(F)(F)F)cc4)CC3)cc2)Cn2cc([N+](=O)[O-])nc2O1 [DELAMANID]
- MIC [1]: 0.006 µg/mL (≈ 0.0112 µM)
- Activity [3]: >4.4
- Activity [6]: Dose-dependent effect
- Activity [4]: 2.5
- Activity [2]: >3.8

SMILES: C[C@@]1(COc2ccccc2)Cn2cc([N+](=O)[O-])nc2O1
- MIC [1]: 3.13 µg/mL (≈ 11.4 µM)

SMILES: COc1ccc(OC2CCN(c3ccc(OC[C@@]4(C)Cn5cc([N+](=O)[O-])nc5O4)cc3)CC2)cc1
- MIC [1]: 0.39 µg/mL (≈ 0.812 µM)
- Activity [2]: 0.1

SMILES: O=[N+]([O-])c1cn2c(n1)OC(COCCc1ccccc1)C2 (centres undefined)
- MIC [1]: 1.56 µg/mL (≈ 5.39 µM)

SMILES: Cc1ccc(OC[C@@]2(C)Cn3cc([N+](=O)[O-])nc3O2)cc1
- MIC [1]: 0.012 µg/mL (≈ 0.0415 µM)
- Activity [2]: 2.9

SMILES: Cc1ccc(OC2CCN(c3ccc(OC[C@@]4(C)Cn5cc([N+](=O)[O-])nc5O4)cc3)CC2)cc1
- MIC [1]: 0.78 µg/mL (≈ 1.68 µM)
- Activity [2]: 0.6

SMILES: O=[N+]([O-])c1cn2c(n1)OC(COC/C=C/c1ccccc1)C2 (centres undefined)
- MIC [1]: 12.5 µg/mL (≈ 41.5 µM)

SMILES: COc1ccc(OC[C@@]2(C)Cn3cc([N+](=O)[O-])nc3O2)cc1
- MIC [1]: 0.05 µg/mL (≈ 0.164 µM)
- Activity [2]: 0.72
